Assays:
[1] = target: T1, Bifunctional epoxide hydrolase 2 (Mus musculus, UniProt P34914); assay: Inhibition of mouse recombinant soluble Epoxide hydrolase
T1 sequence (P34914 whole entry): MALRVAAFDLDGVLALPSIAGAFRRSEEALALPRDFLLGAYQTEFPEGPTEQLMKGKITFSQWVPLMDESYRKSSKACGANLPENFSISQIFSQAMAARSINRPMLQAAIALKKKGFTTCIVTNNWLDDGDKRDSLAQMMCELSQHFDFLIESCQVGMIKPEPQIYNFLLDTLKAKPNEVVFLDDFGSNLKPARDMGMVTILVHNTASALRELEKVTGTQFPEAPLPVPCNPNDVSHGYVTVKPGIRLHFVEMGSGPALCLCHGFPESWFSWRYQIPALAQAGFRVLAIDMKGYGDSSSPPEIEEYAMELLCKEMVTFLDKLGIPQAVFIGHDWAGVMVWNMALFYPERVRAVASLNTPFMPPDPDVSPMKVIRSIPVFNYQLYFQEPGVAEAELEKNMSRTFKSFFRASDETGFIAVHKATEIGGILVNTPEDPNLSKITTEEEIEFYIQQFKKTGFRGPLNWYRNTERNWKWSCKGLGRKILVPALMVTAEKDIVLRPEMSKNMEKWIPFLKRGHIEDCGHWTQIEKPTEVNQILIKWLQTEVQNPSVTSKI

[2] = Solubility in sodium phosphate buffer at pH 7.4; assay type: physicochemical
In short: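 Solubility measured in sodium phosphate buffer, 100 mM, pH 7.4, following a previously described procedure.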

[3] = target: T2, Bifunctional epoxide hydrolase 2 (Homo sapiens, UniProt P34913); assay: Inhibition of human recombinant soluble Epoxide hydrolase
T2 sequence (P34913 whole entry): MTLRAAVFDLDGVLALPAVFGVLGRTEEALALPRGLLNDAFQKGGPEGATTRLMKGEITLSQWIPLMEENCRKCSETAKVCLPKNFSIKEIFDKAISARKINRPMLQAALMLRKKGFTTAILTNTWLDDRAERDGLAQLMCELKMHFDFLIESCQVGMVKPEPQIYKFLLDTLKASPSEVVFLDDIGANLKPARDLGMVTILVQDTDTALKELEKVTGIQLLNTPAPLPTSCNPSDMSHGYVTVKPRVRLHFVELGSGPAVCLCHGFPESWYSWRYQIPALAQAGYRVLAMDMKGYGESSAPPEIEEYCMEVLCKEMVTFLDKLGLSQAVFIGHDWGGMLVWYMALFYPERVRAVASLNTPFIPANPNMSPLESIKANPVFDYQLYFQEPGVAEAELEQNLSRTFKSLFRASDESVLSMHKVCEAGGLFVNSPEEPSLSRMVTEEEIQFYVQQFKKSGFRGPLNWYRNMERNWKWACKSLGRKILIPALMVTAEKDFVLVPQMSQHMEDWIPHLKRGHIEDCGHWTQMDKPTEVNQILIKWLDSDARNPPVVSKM

IC50 [1] [µM]	solubility [2] [µM]	IC50 [3] [µM]	Compound
0.05	> 500	–	O=C(CCCNC(=O)NC12CC3CC(CC(C3)C1)C2)N[C@@H](Cc1cnc[nH]1)C(=O)O
–	> 500	0.1	O=C(CCCCCNC(=O)NC1CCCCC1)N[C@@H](Cc1ccccc1)C(=O)N1CCC[C@H]1C(=O)O
–	> 500	2.4	O=C(CCCCCNC(=O)NC1CCCCC1)N[C@@H](Cc1ccccc1)C(=O)N[C@@H](CO)C(=O)O
–	> 500	> 100	O=C(CCCCCNC(=O)NC12CC3CC(CC(C3)C1)C2)N[C@@H](Cc1cnc[nH]1)C(=O)O
–	> 500	> 100	CCC(C)[C@H](NC(=O)CCCCCNC(=O)NC12CC3CC(CC(C3)C1)C2)C(=O)O (some centres undefined)
–	> 500	0.1	O=C(CCCCCNC(=O)NC1CCCCC1)N[C@@H](Cc1ccccc1)C(=O)N[C@@H](Cc1ccccc1)C(=O)O
30	> 500	–	CC(C)[C@H](NC(=O)CCCNC(=O)NC12CC3CC(CC(C3)C1)C2)C(=O)O
> 100	> 500	–	O=C(O)CC[C@H](NC(=O)CCCNC(=O)NC12CC3CC(CC(C3)C1)C2)C(=O)O
> 100	> 500	–	O=C(O)CNC(=O)CCCNC(=O)NC12CC3CC(CC(C3)C1)C2
0.56	> 500	41	CC(C)[C@H](NC(=O)CCCCCNC(=O)NC1CCCCC1)C(=O)O
–	> 500	0.87	CSCC[C@H](NC(=O)[C@H](Cc1ccccc1)NC(=O)CCCCCNC(=O)NC1CCCCC1)C(=O)O
–	> 500	> 100	O=C(NCCCCCC(=O)N1CCC[C@H]1C(=O)O)NC12CC3CC(CC(C3)C1)C2
–	> 500	> 100	C[C@H](NC(=O)CCCCCNC(=O)NC12CC3CC(CC(C3)C1)C2)C(=O)O
–	> 500	5.5	O=C(CCCCCNC(=O)NC1CCCCC1)N[C@@H](Cc1ccccc1)C(=O)N[C@@H](Cc1cnc[nH]1)C(=O)O
16	> 500	–	N=C(N)NCCC[C@H](NC(=O)CCCNC(=O)NC12CC3CC(CC(C3)C1)C2)C(=O)O
–	> 500	80	O=C(CCCCCNC(=O)NC12CC3CC(CC(C3)C1)C2)N[C@@H](Cc1ccc(O)cc1)C(=O)O
1.4	> 500	17	CC(C)[C@H](NC(=O)CCCNC(=O)NC1CCCCC1)C(=O)O
–	> 500	0.26	C[C@H](NC(=O)[C@H](Cc1ccccc1)NC(=O)CCCCCNC(=O)NC1CCCCC1)C(=O)O
–	> 500	2.1	N=C(N)NCCC[C@H](NC(=O)[C@H](Cc1ccccc1)NC(=O)CCCCCNC(=O)NC1CCCCC1)C(=O)O
–	–	> 100	O=C(O)CCCCCNC(=O)NC12CC3CC(CC(C3)C1)C2

IC50 [1] [µM]	solubility [2] [µM]	IC50 [3] [µM]	Compound
–	–	1.8	COC(=O)CCCCCNC(=O)NC12CC3CC(CC(C3)C1)C2
–	> 500	0.23	O=C(CCCCCNC(=O)NC1CCCCC1)N[C@@H](Cc1ccccc1)C(=O)N[C@@H](Cc1ccc(O)cc1)C(=O)O
–	> 500	> 100	N=C(N)NCCC[C@H](NC(=O)CCCCCNC(=O)NC12CC3CC(CC(C3)C1)C2)C(=O)O
–	> 500	> 100	CC(C)C[C@H](NC(=O)CCCCCNC(=O)NC12CC3CC(CC(C3)C1)C2)C(=O)O
–	> 500	1.5	O=C(O)CNC(=O)[C@H](Cc1ccccc1)NC(=O)CCCCCNC(=O)NC1CCCCC1
–	> 500	0.1	CC(C)[C@H](NC(=O)[C@H](Cc1ccccc1)NC(=O)CCCCCNC(=O)NC1CCCCC1)C(=O)O
–	> 500	0.13	CC[C@H](C)[C@H](NC(=O)[C@H](Cc1ccccc1)NC(=O)CCCCCNC(=O)NC1CCCCC1)C(=O)O
–	> 500	> 100	O=C(O)C[C@H](NC(=O)[C@H](Cc1ccccc1)NC(=O)CCCCCNC(=O)NC1CCCCC1)C(=O)O
–	> 500	> 100	CC(O)[C@H](NC(=O)CCCCCNC(=O)NC12CC3CC(CC(C3)C1)C2)C(=O)O (some centres undefined)
0.06	> 500	> 100	O=C(CCCCCNC(=O)NC1CCCCC1)N[C@@H](Cc1cnc[nH]1)C(=O)O
1.9	–	36	O=C(O)CCCNC(=O)NC1CCCCC1
0.23	> 500	> 100	NC(N)=NCCC[C@H](NC(=O)CCCCCNC(=O)NC1CCCCC1)C(=O)O
0.11	–	3.2	COC(=O)CCCCCNC(=O)NC1CCCCC1
–	> 500	> 100	O=C(O)CC[C@H](NC(=O)CCCCCNC(=O)NC12CC3CC(CC(C3)C1)C2)C(=O)O
–	> 500	> 100	O=C(O)CNC(=O)CCCCCNC(=O)NC12CC3CC(CC(C3)C1)C2
82	> 500	–	O=C(NCCCC(=O)N1CCC[C@H]1C(=O)O)NC12CC3CC(CC(C3)C1)C2
18	> 500	–	O=C(CCCNC(=O)NC12CC3CC(CC(C3)C1)C2)N[C@@H](Cc1ccc(O)cc1)C(=O)O
–	> 500	> 100	O=C(O)CC[C@H](NC(=O)[C@H](Cc1ccccc1)NC(=O)CCCCCNC(=O)NC1CCCCC1)C(=O)O
–	> 500	> 100	O=C(CCCCCNC(=O)NC12CC3CC(CC(C3)C1)C2)N[C@@H](CO)C(=O)O
–	> 500	41	O=C(CCCCCNC(=O)NC12CC3CC(CC(C3)C1)C2)N[C@@H](Cc1c[nH]c2ccccc12)C(=O)O

IC50 [1] [µM]	solubility [2] [µM]	IC50 [3] [µM]	Compound
8.4	> 500	–	O=C(CCCNC(=O)NC12CC3CC(CC(C3)C1)C2)N[C@@H](Cc1c[nH]c2ccccc12)C(=O)O
15	> 500	–	CC(C)C[C@H](NC(=O)CCCNC(=O)NC12CC3CC(CC(C3)C1)C2)C(=O)O
–	> 500	> 100	O=C(O)C[C@H](NC(=O)CCCCCNC(=O)NC12CC3CC(CC(C3)C1)C2)C(=O)O
–	> 500	55	CC(C)[C@H](NC(=O)CCCCCNC(=O)NC12CC3CC(CC(C3)C1)C2)C(=O)O
–	> 500	2.7	O=C(CCCCCNC(=O)NC12CC3CC(CC(C3)C1)C2)N[C@@H](Cc1ccccc1)C(=O)O
47	–	–	O=C(CCCNC(=O)NC12CC3CC(CC(C3)C1)C2)N[C@@H](CO)C(=O)O
–	> 500	0.1	O=C(CCCCCNC(=O)NC1CCCCC1)N[C@@H](Cc1ccccc1)C(=O)N[C@@H](Cc1c[nH]c2ccccc12)C(=O)O
1.3	> 500	–	CCC(C)[C@H](NC(=O)CCCNC(=O)NC12CC3CC(CC(C3)C1)C2)C(=O)O (some centres undefined)
> 100	> 500	–	O=C(O)C[C@H](NC(=O)CCCNC(=O)NC12CC3CC(CC(C3)C1)C2)C(=O)O
51	> 500	> 100	O=C(O)CC[C@H](NC(=O)CCCCCNC(=O)NC1CCCCC1)C(=O)O
–	> 500	> 100	CSCC[C@H](NC(=O)CCCCCNC(=O)NC12CC3CC(CC(C3)C1)C2)C(=O)O
4.8	> 500	–	CSCC[C@H](NC(=O)CCCNC(=O)NC12CC3CC(CC(C3)C1)C2)C(=O)O
> 100	> 500	–	C[C@H](NC(=O)CCCNC(=O)NC12CC3CC(CC(C3)C1)C2)C(=O)O
24	–	> 100	O=C(O)CCCCCNC(=O)NC1CCCCC1
0.8	> 500	–	O=C(CCCNC(=O)NC12CC3CC(CC(C3)C1)C2)N[C@@H](Cc1ccccc1)C(=O)O
–	> 500	0.88	CC(C)C[C@H](NC(=O)[C@H](Cc1ccccc1)NC(=O)CCCCCNC(=O)NC1CCCCC1)C(=O)O
–	> 500	1.3	C[C@H](O)[C@H](NC(=O)[C@H](Cc1ccccc1)NC(=O)CCCCCNC(=O)NC1CCCCC1)C(=O)O
> 100	–	> 100	O=C(O)CNC(=O)NC1CCCCC1
0.15	–	2.7	O=C(CCCCCNC(=O)NC1CCCCC1)N[C@@H](Cc1ccccc1)C(=O)O (stereo in doubt; form 1)
–	> 500	1	O=C(CCCCCNC(=O)NC1CCCCC1)N[C@@H](Cc1ccccc1)C(=O)O (stereo in doubt; form 2)

Compound	IC50 [1] [µM]	solubility [2] [µM]	IC50 [3] [µM]
O=C(O)CCCNC(=O)NC12CC3CC(CC(C3)C1)C2	> 100	> 500	–
